# Data: PubChem BioAssay AID504383 (The Scripps Research Institute Molecular Screening Center, 2011)
# In all, about 2,500 compounds went through this assay and about 1,200 (48%) were called active.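 The calls were made as follows: active = mean activation above the low control average plus 3 SD, as set in the primary screen (cut at about 12% in these data); inactive = the rest.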 The set was probably picked from earlier hits. The list shows a part of the results.
# Biological target: Troponin I, cardiac muscle (Homo sapiens) + Troponin T, cardiac muscle (Homo sapiens) + Troponin C, slow skeletal and cardiac muscles (Homo sapiens) (UniProt P19429+P45379+P63316)
# Experiment: calcium sensitizers of cardiac thin filaments – biochemical, IANBD-TnC fluorescence, triplicate, confirmation (AID 504383);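 also: 0% = DMSO at 0.472 mM calcium and 100% = DMSO at 2.9 mM calcium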
# Conditions: IANBD-labeled cardiac RTF, Ca2+ sensitivity fluorescence; at 7.2 µM; hits give high values; scaled from EC20 to saturating calcium; tested at EC20 calcium, 0.472 mM
# Procedure, shortened: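 Test system: labelled regulated thin filament protein complex. Dosing: single nominal compound dose of 7.2 µM. Benchmarks: EC20 and EC100 calcium wells. Read-out basis: fluorescence gain scaled between EC20 and EC100 calcium controls. Probe or stimulus: submaximal calcium at 0.472 mM (EC20). Technique: fluorescence. Times: 15 min compound exposure, 25 °C.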
row,Structure (SMILES),activation
1,CCN(CC)c1ccc(/C=C/C(=O)C2C(=O)C=C(C)OC2=O)cc1 (stereo not given),3.69% (inactive)
2,COCCN(C(=O)CN1CCCc2ccccc21)c1c(N)n(Cc2ccccc2)c(=O)[nH]c1=O,18.8% (active)
3,CCOC(=O)c1c(NCC(C)C)c2ccccc2[nH]c1=O,183% (active)
4,CC(=O)Nc1ccc(N2C(=O)CSC2c2ccc(F)cc2)cc1 (stereo not given),81.7% (active)
5,COc1cccc(C(=O)NC2CC3CCCC(C2)N3CC(=O)Nc2ccc(N(C)C)cc2)c1 (stereo not given),21.3% (active)
6,Cc1ccc(C(=O)Nc2ccc3c(c2)ncn3C)cc1,27.7% (active)
7,CC(C)C(C(=O)O)N1C(=O)/C(=C/c2cccn2C)SC1=S (stereo not given),21.6% (active)
8,CC(=O)N(C)c1ccc(C(O)(C(F)(F)F)C(F)(F)F)cc1,30.4% (active)
9,Cc1ccc(/C=C/c2ccc(N(C)C)cc2)[n+](C)c1,9.58% (inactive)
10,N#Cc1c(NC(=O)C2CC=CCC2C(=O)O)sc2c1CCCCCC2 (stereo not given),6.81% (inactive)
11,CN(C)c1ccc(/C=C(/C#N)C(=O)Nc2nc3c(s2)CCN(Cc2ccccc2)C3)cc1,10.5% (inactive)
12,O=C(Cc1cccs1)N1CCN(S(=O)(=O)c2cc(Cl)ccc2Cl)CC1,13.5% (active)
13,C=CCNC(=S)NNC(=O)c1ccc(OCC(C)C)cc1,4.58% (inactive)
14,CCCC1OC23CCCCC2C(C#N)(C#N)C1(C#N)C(=N)O3 (stereo not given),179% (active)
15,O=C(COC(=O)C1(c2ccc(F)cc2)CCCC1)N1CCN(C(=O)c2ccco2)CC1,3.96% (inactive)
16,Cc1ccc(/C=C2\CCC3=C2OC(N)=C(C#N)C3c2ccc(C)cc2)cc1 (stereo not given),11% (inactive)
17,O=c1c2ccccc2nc(SCc2nc(-c3ccccc3)no2)n1-c1ccc(F)cc1,2.61% (inactive)
18,Cn1c(-c2ccc(C=O)s2)nc2c3ccccc3c3ccccc3c21,25.8% (active)
19,Cc1ccc(N=C2NC(=O)/C(=C/c3cccnc3)S2)cc1C,3.85% (inactive)
20,CCCN1C(=O)/C(=C/c2ccc(N3CCCC3)c(C)c2)NC1=S,8.1% (inactive)

row,Structure (SMILES),activation
1,CC1=Nc2ccccc2/C1=C\c1nc(-c2ccc(F)cc2)oc1O,7.33% (inactive)
2,CN(Cc1ccccc1)C(=O)c1ccc(NC(=O)Cc2ccc(NC(=O)C3CCCN(S(=O)(=O)c4cccc([N+](=O)[O-])c4)C3)cc2)cc1 (stereo not given),6.95% (inactive)
3,O=C1CCC[C@@H]2Cc3nc4ccc(O)cc4cc3[C@@H]3CCN1[C@H]23,3.13% (inactive)
4,CCOCCn1c(CN2CCN(CC)CC2)nc2c1c(=O)n(C)c(=O)n2C,66% (active)
5,CCc1ccc(C(=O)NNc2cc(Cl)ccc2Cl)cc1,16.7% (active)
6,N#C/C(=C/c1ccc(N2CCCCC2)o1)C(=O)NCCc1c[nH]c2ccccc12,40.9% (active)
7,COc1ccc2nc3ccccc3nc2c1NC(=O)c1ccc(Cl)cc1Cl,6.58% (inactive)
8,Cc1cc[n+](-c2[nH]c(=O)sc2/C=N/NC([S-])=Nc2ccccc2)cc1,18.3% (active)
9,O=C(CSC1CC(=O)N(c2ccc(C(=O)O)cc2)C1=O)Nc1ccc2ccccc2c1 (stereo not given),1.35% (inactive)
10,C[n+]1ccc(/C=C/c2c[nH]c3ccccc23)cc1,45.7% (active)
11,COc1ccccc1N1CCN(C(=O)CCC(=O)O)CC1,4.12% (inactive)
12,N#C/C(=C\c1c[nH]c2ccccc12)C(=O)Nc1ncc(Cc2ccc(Cl)cc2Cl)s1,30.3% (active)
13,O=C(CCSc1nnc(-c2ccco2)o1)Nc1ccccc1,69% (active)
14,CCC(C)(C)n1nnnc1C(c1ccc(C)cc1)N1CCN(C(=O)c2ccco2)CC1 (stereo not given),4.34% (inactive)
15,Cc1cc(=O)c2c([nH]1)c(C)cc1[nH]c(C)c(C)c12,9.89% (inactive)
16,CCOC(=O)c1cn(-c2ccc(F)c(F)c2F)c2c(F)c(F)c(F)cc2c1=O,10.3% (inactive)
17,COc1ccc(OC)c(/C=C/c2nc3ccccc3[nH]c2=O)c1,6.55% (inactive)
18,CCN1/C(=C\c2ccc3cc(C)ccc3[n+]2CC)Sc2cc(C)c(C)cc21,6.91% (inactive)
19,CCOC(=O)C1=C(C)NC(C)=C(C(=O)OCC)C1c1ccco1,8.22% (inactive)
20,Cc1ccc(NC(=O)CSc2nnc(-c3cccnc3)s2)cc1,678% (active)

row,Structure (SMILES),activation
1,COc1ccc(S(=O)(=O)Nc2cc(C)on2)cc1,57.2% (active)
2,CC(C(=O)O)N1C(=O)/C(=C/c2cccn2C)SC1=S (stereo not given),23.1% (active)
3,C[C@H](CO)N1C[C@H](C)[C@@H](CN(C)S(=O)(=O)c2cccs2)Oc2c(NC(=O)Nc3ccc4c(c3)OCO4)cccc2C1=O,9.29% (inactive)
4,CCOC(=O)c1[nH]cnc1C(=O)Nc1ccccn1,12.4% (active)
5,CCCCCCC(=O)N/N=C/c1ccco1,7.23% (inactive)
6,C[C@H](CO)NC(=O)[C@@H]1C[C@H]1[C@@H](NP(=O)(c1ccccc1)c1ccccc1)c1ccccc1,1.68% (inactive)
7,CN(C)c1ccc(C=C2SC(=S)NC2=O)cc1,11.7% (active)
8,COc1ccccc1C(=O)NN(C)C1=NS(=O)(=O)c2ccccc21,7.92% (inactive)
9,C=CCN(C(=O)CNS(=O)(=O)c1ccccc1)C(C(=O)NCCOC)c1ccncc1 (stereo not given),16.9% (active)
10,C=CCN1C(=O)c2ccccc2NC1c1cc(Br)cs1 (stereo not given),53.6% (active)
11,COC(=O)c1ccc(NC(=O)c2snnc2-c2ccccc2)cc1,11.7% (active)
12,Cc1ccc(C2C(C#N)=C(N)SC(N)=C2C#N)cc1,9.26% (inactive)
13,COc1ccc(/C=C/C=C2\N=C(SC)SC2=O)cc1,6.95% (inactive)
14,Cc1ccc(NC(=S)Nc2ccc3nc(-c4ccccn4)c(-c4ccccn4)nc3c2)cc1C,15.9% (active)
15,COc1ccccc1NC(=O)/C=C/C(=O)O,9.02% (inactive)
16,Cc1c2ccccc2nc2c(F)c(NCCO)c(F)c(F)c12,159% (active)
17,CCOC(=O)COn1c(=O)c(-c2cc3ccccc3o2)[n+]([O-])c2ccccc21,2.03% (inactive)
18,COc1ccc(C(=O)Nc2cc(C(C)=O)c(/C=C/N(C)C)oc2=O)cc1,30.3% (active)
19,Cc1cc(C=C2C(=O)c3ccccc3C2=O)c(C)n1-c1ccccc1,94.4% (active)
20,Cc1cc(NC(=O)CCC(=O)N(CCC(C)C)C(C(=O)NC2CCCC2)c2cccnc2)no1 (stereo not given),3.5% (inactive)
